Test results reported in ChEMBL document CHEMBL1208768, “Synthesis, selective anti-Helicobacter pylori activity, and cytotoxicity of novel N-substituted-2-oxo-2H-1-benzopyran-3-carboxamides” (Bioorg Med Chem Lett, 2010).
Activity calls are given as the source filed them. The rule behind the calls is not given here.

Assays:
Klebsiella oxytoca = assay: Antibacterial activity against Klebsiella oxytoca after 18 to 22 hrs by broth microdilution method; type: functional
Method in brief: (§1)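 Clinical respiratory-tract isolates from patients, subcultured for purity and identified conventionally. Broth microdilution per NCCLS in Mueller–Hinton II broth; each plate had growth controls (bacteria, no compound) and medium-only controls. Incubation 18–22 h at 35 °C. MIC taken as the lowest concentration giving complete growth inhibition by unaided eye.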

[1] = test system: Staphylococcus haemolyticus; assay: Antibacterial activity against Staphylococcus haemolyticus after 18 to 22 hrs by broth microdilution method; type: functional; method in brief: as §1
Proteus vulgaris = assay: Antibacterial activity against Proteus vulgaris after 18 to 22 hrs by broth microdilution method; type: functional; method in brief: as §1
Klebsiella pneumoniae = assay: Antibacterial activity against Klebsiella pneumoniae after 18 to 22 hrs by broth microdilution method; type: functional; method in brief: as §1
Candida albicans = assay: Antifungal activity against Candida albicans after 24 hrs by broth microdilution method; type: functional
Method in brief: (§2)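 Candida isolates from respiratory-tract specimens, tested by NCCLS broth microdilution in Sabouraud dextrose broth. Serial compound dilutions inoculated to 10³/mL, with fungus-only and medium-only controls. Incubated 24 h at 37 °C. MIC was the lowest concentration with complete visible growth inhibition.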

[Candida] sake = Antifungal activity against Candida sake after 24 hrs by broth microdilution method; type: functional; conditions: Fermentozyma sake; method in brief: as §2
Enterobacter = assay: Antibacterial activity against Enterobacter after 18 to 22 hrs by broth microdilution method; type: functional; method in brief: as §1
AGS [2] = assay: Antiinflammatory activity in human AGS cells assessed as inhibition of IL-8 production at 0.5 ug/mL after 24 hrs; type: functional, cell-based
Method in brief: (§3)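 AGS gastric adenocarcinoma cells were grown in F-12K with 10% FBS. They were seeded at 1 × 10⁵/mL for 24 h, preincubated 1 h with compound at 5 or 0.5 µg/mL, then exposed to H. pylori.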

Enterococcus faecalis = assay: Antibacterial activity against Streptococcus faecalis after 18 to 22 hrs by broth microdilution method; type: functional; method in brief: as §1
Staphylococcus aureus = assay: Antibacterial activity against Staphylococcus aureus after 18 to 22 hrs by broth microdilution method; type: functional; method in brief: as §1
AGS [3] = assay: Antiinflammatory activity in human AGS cells assessed as inhibition of IL-8 production at 5 ug/mL after 24 hrs; type: functional, cell-based; method in brief: as §3
Staphylococcus hominis = assay: Antibacterial activity against Staphylococcus hominis after 18 to 22 hrs by broth microdilution method; type: functional; method in brief: as §1
Escherichia coli = assay: Antibacterial activity against Escherichia coli after 18 to 22 hrs by broth microdilution method; type: functional; method in brief: as §1
Pichia kudriavzevii = assay: Antifungal activity against Candida krusei after 24 hrs by broth microdilution method; type: functional; method in brief: as §2
[4] = Solubility of the compound in DMSO at 0.0039 to 128 ug/mL; type: physicochemical
Citrobacter freundii = assay: Antibacterial activity against Citrobacter freundii after 18 to 22 hrs by broth microdilution method; type: functional; method in brief: as §1
Klebsiella aerogenes = assay: Antibacterial activity against Enterobacter aerogenes after 18 to 22 hrs by broth microdilution method; type: functional; method in brief: as §1
[5] = test system: Staphylococcus epidermidis; assay: Antibacterial activity against Staphylococcus epidermidis after 18 to 22 hrs by broth microdilution method; type: functional; method in brief: as §1

Row | MIC (Klebsiella oxytoca) [µg/mL] | MIC (Proteus vulgaris) [µg/mL] | MIC (Klebsiella pneumoniae) [µg/mL] | MIC (Candida albicans) [µg/mL] | MIC ([Candida] sake) [µg/mL] | MIC (Enterobacter) [µg/mL] | MIC (Enterococcus faecalis) [µg/mL] | MIC (Staphylococcus aureus) [µg/mL] | MIC (Staphylococcus hominis) [µg/mL] | MIC (Escherichia coli) [µg/mL] | MIC (Pichia kudriavzevii) [µg/mL] | solubility [4] | MIC (Citrobacter freundii) [µg/mL] | MIC (Klebsiella aerogenes) [µg/mL] | MIC [5] [µg/mL] | SMILES | MIC [1] [µg/mL] | inhibition (AGS [2]) | inhibition (AGS [3])
1 | > 128 | > 128 | > 128 | > 128 | > 128 | > 128 | > 128 | > 128 | > 128 | > 128 | > 128 | Insoluble | > 128 | > 128 | > 128 | CCOC(=O)c1ccc(NC(=O)c2cc3cc([N+](=O)[O-])ccc3oc2=O)cc1 | > 128 | inactive | inactive
2 | > 128 | > 128 | > 128 | > 128 | > 128 | > 128 | > 128 | > 128 | > 128 | > 128 | > 128 | Insoluble | > 128 | > 128 | > 128 | Cc1ccc2oc(=O)c(C(=O)Nc3ccc(C(=O)O)cc3)cc2c1 | > 128 | inactive | inactive
3 | > 128 | > 128 | > 128 | > 128 | > 128 | > 128 | > 128 | > 128 | > 128 | > 128 | > 128 | Insoluble | > 128 | > 128 | > 128 | CCOC(=O)c1ccc(NC(=O)c2cc3ccc(OC)cc3oc2=O)cc1 | > 128 | inactive | inactive
